V-ATPase pH: regulators of yeast V-ATPase proton transport | S. cerevisiae, pHLuorin cytosolic pH fluorescence | response, % at 10 µM | 350,000 tested, 0.37% active | AID 504577; in the data active = response mostly above about 7.3%, no sharp cut-off; inactive = mostly below about 5.4%; also: actives read high
T cell modulator: modulates CD8 T cell binding to vesicles; response (vesicle binding), % at 7 µM; AID 2052; 2C CD8+ T cell-vesicle binding, flow cytometry; hits give low values; 330,000 tested, 0.068% active;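 active = response, share of CD8 T cells binding vesicles, and their 90th percentile fluorescence all below set limits, cut at about 80% in these data, passing the limit was not always enough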;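 also: values below 100% mean blocked vesicle binding to the CD8+ T cells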
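Material: 2C TCR transgenic mouse naive CD8+ T cells, MACS-purified. Also added: QL9-charged Drosophila Ld/ICAM-1/B7-1 vesicles. Timing: binding 1.5 h at 37 °C. Measured by: high-throughput flow cytometry with anti-B7-1 and anti-CD8 staining. Read-out: percent CD8+ FL2 mean versus row control. Controls: Unloaded micro-vesicles (low), QL9 vesicles with 0.7% DMSO (high).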
MIN6 prolif: MIN6 beta-cell proliferation induction | MIN6 cells proliferation, ATPlite luminescence, 48 h; cells starved in 0.2% serum; 100% = growth in 10% serum | proliferation, % at 10 µM | 330,000 tested, 0.29% active | AID 2380;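 active = compounds whose signal lies at least 3.5 SD above the mean of all wells on their plate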
Rce1 inhib: blocks yeast Ras-converting enzyme. Q03530. yeast membranes, quenched prenylated peptide cleavage fluorescence. calls only. 290,000 tested, 0.27% active;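 active = fall in fluorescence gain of 50% or more versus controls, with final raw signal at or below 3038400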
Target sequence (Q03530 whole entry, looked up): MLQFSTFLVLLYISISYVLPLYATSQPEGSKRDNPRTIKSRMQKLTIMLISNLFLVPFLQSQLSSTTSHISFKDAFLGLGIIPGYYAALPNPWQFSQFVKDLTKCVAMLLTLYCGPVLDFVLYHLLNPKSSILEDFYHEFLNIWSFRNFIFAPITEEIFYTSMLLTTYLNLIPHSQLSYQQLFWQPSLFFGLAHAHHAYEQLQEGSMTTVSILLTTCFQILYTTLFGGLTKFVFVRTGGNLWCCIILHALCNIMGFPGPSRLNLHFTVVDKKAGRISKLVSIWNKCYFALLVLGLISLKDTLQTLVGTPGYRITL
KLK7 zymogen act: activators of human kallikrein-7 zymogen. purified proKLK7, EDANS-DABCYL substrate fluorescence; 100% is mature enzyme control, 0% vehicle. activation, % at 7 µM. 370,000 tested, 0.9% active. P49862;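 active = activation above the mean of all tested compounds plus 3 SD, computed per campaign excluding outliers beyond control limits, cut at about 13% in these data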
Target sequence (P49862 whole entry, looked up): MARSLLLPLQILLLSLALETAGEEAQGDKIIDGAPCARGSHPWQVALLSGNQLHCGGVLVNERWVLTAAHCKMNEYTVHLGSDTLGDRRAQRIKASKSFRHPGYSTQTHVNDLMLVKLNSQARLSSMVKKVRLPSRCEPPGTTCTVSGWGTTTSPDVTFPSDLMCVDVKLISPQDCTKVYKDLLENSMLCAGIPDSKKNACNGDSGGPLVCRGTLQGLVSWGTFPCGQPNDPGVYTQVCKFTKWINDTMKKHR
CR mimetic SO: caloric restriction mimetics inhibiting age-related superoxide in yeast; S. cerevisiae aged cells, superoxide DHE fluorescence; hits give low values; superoxide response (% of plate mean), % at 10 µM; 330,000 tested, 0.18% active;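 active = superoxide response under a set limit, about three screen SD below normal, cut at about 65% in these data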;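 also: yeast aged for seven days with compound at 30 °C before DHE staining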
Each line names hits and unclear results; the compound was inactive in the other large screens. The list is not random: actives were taken first. Their share in the collection is about 1.9%.

O=C(C[C@@H]1C[C@H]2c3cc(NC(=O)c4cccnc4)ccc3O[C@H]2[C@H](CO)O1)NCc1ccc(Oc2ccccc2)cc1	none (no result: T cell modulator, MIN6 prolif, Rce1 inhib, CR mimetic SO)
O=C(N=c1ccn(-c2nc3ccccc3nc2NS(=O)(=O)c2ccc(Cl)cc2)cc1)c1ccccc1Cl	none (no result: V-ATPase pH, KLK7 zymogen act)
Nc1c(C(=O)NCc2ccccc2)sc2nc(N3CCOCC3)c3c(c12)CCCC3	Rce1 inhib active
CCOC(=O)Cn1c(O)c(N=NC(=O)OC)c2ccccc21	none
CCCOc1ccc(-c2cn3ccccc3n2)cc1[N+](=O)[O-]	none
CC(C)(C)NC(=O)NC(=O)CN1c2cccc3cccc(c23)S1(=O)=O	none
COc1ccc(C(=O)N2CCN(c3ccc(C)c(C)c3)CC2)cc1OC	none
Cc1cccc(NC(=O)CNC(=O)c2cc(C3CC3)nn2-c2ccccc2)c1C	V-ATPase pH 24 (no result: T cell modulator, Rce1 inhib, CR mimetic SO)
CCC1(C(=O)OC)NC(c2ccco2)C2C(=O)N(c3ccccc3)C(=O)C21 (configuration not stated)	V-ATPase pH 14.8
CCc1nc2c(OCCOc3ccc(F)cc3)cccn2c1N(C)C(=O)c1cccs1	none (no result: V-ATPase pH, T cell modulator, MIN6 prolif, Rce1 inhib, CR mimetic SO)
Cc1ccc(-c2cc(C(=O)N3CCOCC3)c3ccccc3n2)o1	KLK7 zymogen act 112 (no result: Rce1 inhib)
COc1ccc(OC)c(/C=N/c2oc(-c3ccco3)c(-c3ccco3)c2C#N)c1	Rce1 inhib active
Cc1cccc(N2C(=O)SC(N(C)c3ccccc3)C2=O)c1 (configuration not stated)	none
Cc1nc(NC(=O)c2cccc(-c3cc4ccccc4oc3=O)c2)ccc1Br	Rce1 inhib active
O=C(NCC1CCCCC1)c1cc(S(=O)(=O)N2CCOCC2)ccc1F	none (no result: Rce1 inhib)
CCN(CC)C(=O)CC[C@H]1CC[C@]2(CCCN(C(=O)C3CCCC3)C2)O1	none (no result: V-ATPase pH, T cell modulator, MIN6 prolif, Rce1 inhib, CR mimetic SO)
CN1C(=O)c2cc(NS(=O)(=O)c3cccc(F)c3)ccc2OC[C@@H]2O[C@H](CC(=O)O)CC[C@H]21	none (no result: V-ATPase pH, T cell modulator, MIN6 prolif, Rce1 inhib, CR mimetic SO)
CC(=O)N1c2ccc([N+](=O)[O-])cc2NC(=O)CC1C (configuration not stated)	Rce1 inhib active
Cn1c(=O)cc(-c2ccccc2)c2ccccc21	V-ATPase pH 13
Cc1cc(C)cc(OCC(=O)OCC(=O)NC2CCCCCC2)c1	V-ATPase pH 17 (no result: Rce1 inhib)
COc1ccc(Cl)cc1C(=O)Nc1ccc2c(c1)OCO2	Rce1 inhib active
CC(Cc1cccs1)NC(=O)Nc1ccc([N+](=O)[O-])cc1 (configuration not stated)	Rce1 inhib active
N#Cc1c2ccc([N+](=O)[O-])cc2[n+]([O-])n1-c1ccccc1	V-ATPase pH 27.9 (no result: Rce1 inhib)
CNC(CC(=O)c1ccc([N+](=O)[O-])cc1)C(Cl)(Cl)Cl (configuration not stated)	V-ATPase pH 68.6 (no result: MIN6 prolif, Rce1 inhib, KLK7 zymogen act)
COc1ccc(NC(=O)c2c(Cl)cnn2C)c(C)c1	none
O=NN(CC(=O)NN=CC=Cc1ccccc1)CC(=O)NN=CC=Cc1ccccc1	none (no result: V-ATPase pH, T cell modulator, MIN6 prolif, Rce1 inhib, CR mimetic SO)
O=C(CSC1=NNC(c2ccccn2)S1)Nc1ccc(C(F)(F)F)cc1 (configuration not stated)	none
COC(=O)c1ccccc1N1C(=O)C2C(C1=O)C1C=CC2C12CC2 (configuration not stated)	CR mimetic SO 57 (no result: V-ATPase pH)
COC(=O)c1c(NC(=O)COC(=O)c2ccc(Cl)nc2)sc(C)c1C	T cell modulator 49
O=C(OCc1cn(Cc2ccccc2Cl)nn1)N1CCOCC1	none (no result: V-ATPase pH, T cell modulator, MIN6 prolif, Rce1 inhib, CR mimetic SO)
CC(=O)Nc1ccc(S(=O)(=O)Nc2cc(-c3ccccc3)nn2C)cc1	none
c1ccc(CSC2=NNC(c3ccccn3)S2)cc1 (configuration not stated)	T cell modulator 68
Cc1ccc(-c2c(C(=O)N/N=C/c3cccc(Cl)c3)nnn2-c2nonc2N)cc1	Rce1 inhib active
C=C1C(C(=O)N2CCN(C)CC2)C1C(=O)N1CCN(C)CC1 (configuration not stated)	V-ATPase pH 13
CCn1cc(/C=C(\NC(=O)c2ccccc2)C(=O)N2CCOCC2)c2ccccc21	Rce1 inhib active (no result: T cell modulator, CR mimetic SO)
Clc1cccc(CN2CCc3c([nH]c4ccccc34)C2)c1Cl	Rce1 inhib active
CCOc1ccccc1N=C1SCC(C)N1C(=O)C1CCN(c2ncnc3sc(C)c(C)c23)CC1 (configuration not stated)	none (no result: T cell modulator, MIN6 prolif, Rce1 inhib, CR mimetic SO)
CCC(C)NC(=O)c1cn(CC)c2ccc(S(=O)(=O)N3CCCCCC3)cc2c1=O (configuration not stated)	none
CC(C)c1ccc(CCNC(=O)CCNS(=O)(=O)c2ccc(Br)cc2)cc1	none (no result: Rce1 inhib)
COc1cc2cc(C(C)(C)O)oc(=O)c2cc1OC	none (no result: Rce1 inhib)
Oc1ccc(C2C=C(c3ccc(F)cc3)Nc3ncnn32)cc1 (configuration not stated)	KLK7 zymogen act 27 (no result: T cell modulator, MIN6 prolif, CR mimetic SO)
COc1ccc(S[C@]2(C(=O)N3CCOCC3)CC(=O)N(c3ccc(C#N)cc3)[C@@H]2c2ccc(OC)cc2)cc1	none (no result: V-ATPase pH, T cell modulator, MIN6 prolif, Rce1 inhib, CR mimetic SO)
Cc1ccc(NS(=O)(=O)c2cc(C(=O)O)ccc2Cl)cc1	none
CCc1cc(=O)oc2c(C)c(OC(C)C(=O)NC3CC(C)(C)NC(C)(C)C3)ccc12 (configuration not stated)	Rce1 inhib active
CC1(C)CCCN(C(=O)c2coc(=O)c(Br)c2)C1	Rce1 inhib active (no result: T cell modulator, MIN6 prolif, CR mimetic SO)
CCOC(=O)CC[C@@H]1CC[C@]2(CCCN(Cc3ccc(OC)cc3)C2)O1	none (no result: V-ATPase pH, T cell modulator, MIN6 prolif, Rce1 inhib, CR mimetic SO)
CC1=CC(=O)O[C@@H]1[C@@]1(C)C[C@H]2OC(=O)C[C@H]3[C@@H](C)C(=O)C(O)=C1[C@@]23CO	none
C=CCC1(CC=C)CCCN1C(=O)C1CCC(=O)N(CCc2ccccc2)C1 (configuration not stated)	T cell modulator 66
COc1ccc(CCN2C(=O)c3ccccc3NC2c2cc(Cl)c(O)c(OC)c2)cc1 (configuration not stated)	none
Cc1cccc(NC(=O)c2cc3c(s2)-c2c(C)cccc2OC3)n1	none
CC(Oc1ccccc1F)C(=O)NNC(=O)CCNC(=O)c1ccco1 (configuration not stated)	none
COCCCNC(=O)CSc1nnc(-c2cccnc2)n1C1CCCCC1	none (no result: V-ATPase pH, T cell modulator, MIN6 prolif, Rce1 inhib, CR mimetic SO)
CCOC(=O)c1cnc(=O)[nH]c1C	T cell modulator 0.0 (no result: V-ATPase pH, KLK7 zymogen act)
Cc1cc(C)cc(N2CC(O)=C(c3nc4ccccc4c(=O)[nH]3)C2=N)c1	Rce1 inhib active
Cc1ccc(C(c2sc3ncnn3c2O)N2CCCCC2)cc1 (configuration not stated)	none
COc1ccccc1-n1c(-c2ccccc2)c[nH]c1=S	Rce1 inhib active (no result: T cell modulator, MIN6 prolif, CR mimetic SO)
CCn1cc(C(=O)N[C@H](C)c2ccccc2)c(=O)c2cc(F)c(N3CCN(C)CC3)cc21	Rce1 inhib active
O=C(O)c1c[nH]c2ccc(S(=O)(=O)N3CCN(c4ccc(F)cc4)CC3)cc2c1=O	none
COc1cccc2[nH]c(C(=O)NC(C)c3ccccc3)cc12 (configuration not stated)	Rce1 inhib active
CCC(C)(C)c1ccc(OCCCC[n+]2cccc(C)c2C)c(C(C)(C)CC)c1	Rce1 inhib active, CR mimetic SO 65
c1ccc2c(c1)[nH]c1ccccc12	none
